The term EC50 denotes the concentration that produces a half-maximal response. Low readings indicate an effect from little substance, high ones a need for much substance. Broadly, the NOAEL is the highest dose or exposure tested at which no adverse effect was seen. Usually IC50 stands for the point on the concentration scale where inhibition reaches its midpoint.

Data set [1] can be described thus: Stability of the compound in pH 9.3 buffer assessed as parent compound remaining measured after 24 hrs at room temperature. The format is physicochemical. The note with it: read-out: Stability.
In data set [2] the target is T1, Taste receptor type 2 member 1 (Homo sapiens) (UniProt Q9NYW7).
T1 sequence (whole entry): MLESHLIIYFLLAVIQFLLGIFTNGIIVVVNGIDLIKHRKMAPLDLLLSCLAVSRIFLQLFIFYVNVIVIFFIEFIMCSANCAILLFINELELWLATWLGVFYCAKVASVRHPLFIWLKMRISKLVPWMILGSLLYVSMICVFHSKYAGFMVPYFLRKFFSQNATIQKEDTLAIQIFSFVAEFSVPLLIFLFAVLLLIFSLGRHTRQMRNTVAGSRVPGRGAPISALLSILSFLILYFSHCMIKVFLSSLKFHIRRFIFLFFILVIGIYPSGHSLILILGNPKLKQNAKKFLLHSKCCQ
Description: Agonist activity at TAS2R1 (unknown origin) at 25 uM by transiently expressed cell-based assay.

In data set [3] the target is Taste receptor type 2 member 14 (Homo sapiens, UniProt Q9NYV8). Description: Agonist activity at TAS2R14 (unknown origin) by stably expressed cell-based assay.
Sequence of Taste receptor type 2 member 14 (Q9NYV8 whole entry): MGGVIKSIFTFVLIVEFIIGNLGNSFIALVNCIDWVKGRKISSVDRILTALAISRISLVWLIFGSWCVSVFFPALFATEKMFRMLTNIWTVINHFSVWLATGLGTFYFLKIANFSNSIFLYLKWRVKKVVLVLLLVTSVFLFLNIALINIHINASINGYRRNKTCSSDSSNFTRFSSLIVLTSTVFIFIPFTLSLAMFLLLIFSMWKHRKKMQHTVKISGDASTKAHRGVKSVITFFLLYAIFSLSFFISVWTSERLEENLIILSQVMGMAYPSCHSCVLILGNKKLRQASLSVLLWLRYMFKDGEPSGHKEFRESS
Data set [4] can be described thus: Stability of the compound in pH 7.1 buffer assessed as parent compound remaining measured after 24 hrs at room temperature. The note with it: read-out: Stability. The format is physicochemical.
For data set [5], the target named is Taste receptor type 2 member 5 (Homo sapiens) (UniProt Q9NYW4). Description: Antagonist activity at recombinant human TAS2R5 transiently expressed in HEK293T co-expressing Galpha16gust44 assessed as inhibition of picoline-induced intracellular calcium level by measuring remaining activity at 25 uM by fluo-4AM dye based FLIPR assay relative to control. The format is functional, cell-based.
Sequence of Taste receptor type 2 member 5 (Homo sapiens) (Q9NYW4 whole entry): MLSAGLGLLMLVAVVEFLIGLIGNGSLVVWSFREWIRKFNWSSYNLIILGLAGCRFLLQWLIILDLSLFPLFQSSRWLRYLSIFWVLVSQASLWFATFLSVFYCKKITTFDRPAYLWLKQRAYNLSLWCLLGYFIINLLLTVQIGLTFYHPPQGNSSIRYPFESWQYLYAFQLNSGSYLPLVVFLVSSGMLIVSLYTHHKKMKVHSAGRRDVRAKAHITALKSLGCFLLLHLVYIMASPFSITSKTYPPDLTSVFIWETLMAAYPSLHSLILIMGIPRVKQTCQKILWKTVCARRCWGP

In data set [6] the target is Taste receptor type 2 member 30 (Homo sapiens) (UniProt P59541). Kind of data set: Antagonist activity at recombinant human TAS2R30 transiently expressed in HEK293T co-expressing Galpha16gust44 assessed as inhibition of denatonium-induced intracellular calcium level by measuring remaining activity at 25 uM by fluo-4AM dye based FLIPR assay relative to control. The class given is functional, cell-based. In general terms: Calcium flux is commonly read through the fluorescence of an indicator in the cells.
Sequence of Taste receptor type 2 member 30 (Homo sapiens) (P59541 whole entry): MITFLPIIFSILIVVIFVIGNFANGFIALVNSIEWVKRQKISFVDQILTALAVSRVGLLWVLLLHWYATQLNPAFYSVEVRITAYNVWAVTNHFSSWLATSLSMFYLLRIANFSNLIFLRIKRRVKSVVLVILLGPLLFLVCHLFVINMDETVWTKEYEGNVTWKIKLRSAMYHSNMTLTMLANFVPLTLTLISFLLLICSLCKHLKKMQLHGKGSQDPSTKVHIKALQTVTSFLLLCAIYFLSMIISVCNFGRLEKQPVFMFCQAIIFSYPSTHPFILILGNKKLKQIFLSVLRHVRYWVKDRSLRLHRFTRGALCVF

A short description of data set [7]: Maternal toxicity in po dosed Sprague-Dawley rat administered via gavage during gestation period. The format is ADME, organism-based. As to conditions: female, in vivo.
Data set [8] can be described thus: Chronic toxicity in po dosed Sprague-Dawley rat administered daily for 90 days. The format is organism-based. The note with it: in vivo.
Data set [9] concerns the target Taste receptor type 2 member 7 (Homo sapiens) (UniProt Q9NYW3). Description: Antagonist activity at recombinant human TAS2R7 transiently expressed in HEK293T co-expressing Galpha16gust44 assessed as inhibition of chloroquine-induced intracellular calcium level by measuring remaining activity at 25 uM by fluo-4AM dye based FLIPR assay relative to control. The class given is functional, cell-based.

Data set [10] concerns the target Taste receptor type 2 member 1 (Homo sapiens, UniProt Q9NYW7). Description: Agonist activity at TAS2R1 (unknown origin) by stably expressed cell-based assay.
Data set [11] in a line: Stability of the compound in pH 6 buffer assessed as parent compound remaining measured after 60 mins at 124 degC. The note with it: read-out: Stability. The format is physicochemical.
A short description of data set [12]: Stability of the compound in pH 6.5 buffer assessed as parent compound remaining measured after 30 secs at 140 degC. The class given is physicochemical. As to conditions: read-out: Stability.
The subject of data set [13] is Homo sapiens. Kind of data set: In vivo agonist activity at TAS2R14 in human assessed as induction of intrinsic bitterness up to 150 uM in presence of low sodium buffer by 15-point bitterness scale based assay. The format is functional, organism-based. Summed up: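 Human sensory test: trained external panelists, no food or drink except water ≥1 h before; compound from ethanol stock, final ethanol 0.1% (matched in blanks), in low sodium phosphate buffer pH 7.1 (0.3 mM KCl, 0.5 mM Na2HPO4, 0.175 mM KH2PO4); bitterness rated on 1–15 scale, 15 panelists × 2 replicates, Tukey's test (α = 0.05).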

The target of data set [14] is Taste receptor type 2 member 16 (Homo sapiens) (UniProt Q9NYV7). Description: Antagonist activity at recombinant human TAS2R16 transiently expressed in HEK293T co-expressing Galpha16gust44 assessed as inhibition of salicin-induced intracellular calcium level by measuring remaining activity at 25 uM by fluo-4AM dye based FLIPR assay relative to control. The class given is functional, cell-based.
Sequence of Taste receptor type 2 member 16 (Homo sapiens) (Q9NYV7 whole entry): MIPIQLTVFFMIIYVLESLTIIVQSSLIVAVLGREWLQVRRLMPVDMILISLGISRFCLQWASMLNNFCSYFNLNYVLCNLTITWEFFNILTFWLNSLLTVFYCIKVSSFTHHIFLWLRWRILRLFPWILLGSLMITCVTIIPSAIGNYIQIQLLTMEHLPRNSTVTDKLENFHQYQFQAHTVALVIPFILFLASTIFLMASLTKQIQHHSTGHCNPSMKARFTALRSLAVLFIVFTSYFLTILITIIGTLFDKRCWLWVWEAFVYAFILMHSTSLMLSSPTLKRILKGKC

In data set [15] the target is T2, Taste receptor type 2 member 8 (Homo sapiens) (UniProt Q9NYW2).
T2 sequence (whole entry): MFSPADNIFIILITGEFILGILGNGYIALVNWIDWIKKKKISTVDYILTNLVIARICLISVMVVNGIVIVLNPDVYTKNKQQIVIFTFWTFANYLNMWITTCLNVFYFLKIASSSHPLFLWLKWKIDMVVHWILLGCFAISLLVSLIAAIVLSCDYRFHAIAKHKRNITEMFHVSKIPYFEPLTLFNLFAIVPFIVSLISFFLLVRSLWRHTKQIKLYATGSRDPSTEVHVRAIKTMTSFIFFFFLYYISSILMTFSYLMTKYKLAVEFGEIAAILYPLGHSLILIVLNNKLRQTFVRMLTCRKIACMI
Description: Competitive antagonist activity at recombinant human TAS2R8 assessed as inhibition of chloramphenicol-induced intracellular calcium level at 3 to 3000 nM preincubated for 60 secs followed by varying levels of chloramphenicol addition using Fura-2AM dye by cell-based fluorescent microscopic analysis.

The target of data set [16] is T3, Taste receptor type 2 member 8 (Homo sapiens, UniProt Q9NYW2).
T3 sequence (Q9NYW2 whole entry): T2 sequence (whole entry)
Description: Antagonist activity at recombinant human TAS2R8 stably expressed in cells co-expressing Galpha16gust44 assessed as inhibition of andrographolide-induced intracellular calcium level measured for 100 secs by fluo-4 dye based FLIPR assay. The format is functional, cell-based. Summed up:
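Recombinant cells stably expressing G16t44 chimera and TAS2R8 (clones isolated by limiting dilution), plated 24 h before assay; loaded with fluo-4 in PBS 60 min, washed, rested 15 min in dark at RT. Andrographolide agonist at its EC80, premixed with antagonist and added together; final DMSO 0.5%. Baseline read 10 s, then fluorescence followed 100 s on FLIPR.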

Data set [17] is described as follows: Stability of the compound in pH 5 buffer assessed as parent compound remaining measured after 24 hrs at 100 degC. The class given is physicochemical. As to conditions: read-out: Stability.
Data set [18] deals with T2, Taste receptor type 2 member 8 (Homo sapiens). Kind of data set: Antagonist activity at recombinant human TAS2R8 assessed as inhibition of andrographolide-induced intracellular calcium level at 1 uM preincubated for 60 secs followed by andrographolide addition using Fura-2AM dye by cell-based fluorescent microscopic analysis. The class given is functional. Summed up: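 TAS2R8 stable cells grown overnight on Matrigel-coated coverslips, loaded with 3 μg/mL Fura-2AM 1 h at RT in HBSS; ratiometric imaging under continuous HBSS perfusion with 100 μM andrographolide. Inhibitor 1 μM applied 60 s before and during agonist; 5 min HBSS washout between applications; only cells with initial ΔF/F > 0.5 analysed; mean and per-cell peak responses, 136 cells, 3 experiments.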

Data set [19] can be described thus: Drug metabolism in pH 7.1 buffer assessed as hydrolytic opening of hydantoin ring by measuring compound 66 formation measured under heat condition.
Data set [20] is described as follows: Stability of the compound in pH 7.1 buffer assessed as parent compound remaining measured after 60 mins at 124 degC. The class given is physicochemical. The note with it: read-out: Stability.
Data set [21] has as its target Taste receptor type 2 member 43 (Homo sapiens) (UniProt P59537). Kind of data set: Antagonist activity at recombinant human TAS2R43 transiently expressed in HEK293T co-expressing Galpha16gust44 assessed as inhibition of aristolochic acid-induced intracellular calcium level by measuring remaining activity at 25 uM by fluo-4AM dye based FLIPR assay relative to control. The class given is functional, cell-based.

Active and inactive are the calls of the source. No cut-off for these calls is given here.

Sequence of Taste receptor type 2 member 7 (Homo sapiens) (Q9NYW3 whole entry): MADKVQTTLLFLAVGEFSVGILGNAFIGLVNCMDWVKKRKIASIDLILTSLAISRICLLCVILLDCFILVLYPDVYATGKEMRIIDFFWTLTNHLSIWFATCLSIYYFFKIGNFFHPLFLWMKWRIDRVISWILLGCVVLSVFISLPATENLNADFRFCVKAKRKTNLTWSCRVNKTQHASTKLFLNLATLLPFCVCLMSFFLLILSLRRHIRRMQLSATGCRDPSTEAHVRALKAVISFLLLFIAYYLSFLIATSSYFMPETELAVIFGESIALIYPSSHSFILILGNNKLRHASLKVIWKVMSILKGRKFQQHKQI
Sequence of Taste receptor type 2 member 43 (Homo sapiens) (P59537 whole entry): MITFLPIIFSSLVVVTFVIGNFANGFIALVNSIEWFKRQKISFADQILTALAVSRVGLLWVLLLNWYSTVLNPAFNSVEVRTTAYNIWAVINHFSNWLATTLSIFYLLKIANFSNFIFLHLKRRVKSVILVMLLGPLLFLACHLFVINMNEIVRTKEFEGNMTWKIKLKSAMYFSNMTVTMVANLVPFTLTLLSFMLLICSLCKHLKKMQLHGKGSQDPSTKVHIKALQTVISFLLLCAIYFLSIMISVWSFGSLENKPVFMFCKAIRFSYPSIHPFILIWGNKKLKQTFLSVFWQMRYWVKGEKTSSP

For `Cc1noc(C)c1Cn1cc(N2C(=O)CN(Cc3cccc(O)c3)C2=O)cn1`, the remaining at 24 h in data set [1] is 20%; in [4], more than 99%; in [17], more than 99%. For the same compound, in [2], the outcome was Active. Also, the EC50 was 40 µM in data set [3] and 150 µM in [10]. Also, the Activity in data set [5] came out at 103%; in data set [6], 112%; in [9], 93%; in data set [14] it was 98%; in data set [21], 84%. This compound also gave an NOAEL in data set [7] of 1000 mg/kg. Further, the no observed adverse effect level (NOAEL) at 2160 h in data set [8] turned out to be 100 mg/kg. The remaining at 1 h is more than 99% in data set [11] and 89% in [20]. In [12], the remaining at 0.5 min was more than 99%. In addition, the outcome in [13] was inactive. Further, the inhibition entry in data set [15] and in [18] was “Active” each time. Further, the IC50 in data set [16] turned out to be 0.02 µM. Besides, the Drug metabolism entry in data set [19] is reported as “Metabolite detected”.
In the case of `Cc1noc(C)c1Cn1cc(N2C(=O)N(Cc3cccc(O)c3)C(C)(C)C2=O)cn1`, the Activity came to 100% in [5]; 43% in data set [6]; 92% in [9]; 88% in data set [14]; 88% in [21]. Besides, the IC50 in data set [16] amounted to 0.06 µM.

(Values after ChEMBL document CHEMBL4342523, “Discovery and Development of S6821 and S7958 as Potent TAS2R8 Antagonists” (J Med Chem, 2020).)
